Measured values: ChEMBL document CHEMBL2034946, “Synthesis and biological evaluation of cyclic sulfamide derivatives as 11β-hydroxysteroid dehydrogenase 1 inhibitors” (ACS Med Chem Lett, 2012)
pIC50: −log10 of the molar value. ≈ marks a conversion by molar mass, not a printed value. One block for each compound: values may come before it.

How the values were obtained:
[1] = molecular target: 11-beta-hydroxysteroid dehydrogenase 1 (Mus musculus, UniProt P50172); assay: Inhibition of mouse 11beta-HSD1 expressed in CHO-K1 cells using cortisone as substrate after 3 hrs by HTRF assay; type: cell-based
Outline: (§1)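 Cells overexpressing human or mouse 11β-HSD1 incubated with cortisone plus compound for 3 h; cortisol measured by HTRF. IC50 fitted from concentration-dependent inhibition curves; means ± SEM of triplicate experiments.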

[2] = test system: Mus musculus; assay: Ex-vivo inhibition of 11betaHSD1 in C57BL/6 mouse liver at 20 mg/kg, po after 2 hrs by ELISA; type: functional; details: C57BL/6, Liver
Outline: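 Normal mice given 20 mpk orally; liver tissue taken 2 h after dosing and 11β-HSD1 activity measured ex vivo as % inhibition relative to vehicle.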

[3] = test system: Mus musculus; assay: Ex-vivo inhibition of 11betaHSD1 in C57BL/6 mouse fat at 20 mg/kg, po after 2 hrs by ELISA; type: functional; details: C57BL/6, 2 h
Outline: (§2)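 Normal mice dosed orally (1, 5, 10 or 20 mpk); 11β-HSD1 activity in fat tissue measured ex vivo 2 h post-dose.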

[4] = Metabolic stability in rat liver microsomes assessed as compound remaining after 30 mins; type: ADME, Microsome; details: read-out: Stability
Outline: (§3)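 Human and rat liver microsomes incubated with compound for 30 min; stability reported as percent parent compound remaining.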

[5] = Metabolic stability in human liver microsomes assessed as compound remaining after 30 mins; type: ADME, Microsome; details: read-out: Stability; outline: as §3
[6] = molecular target: 11-beta-hydroxysteroid dehydrogenase 1 (Homo sapiens, UniProt P28845); assay: Inhibition of human 11beta-HSD1 expressed in CHO-K1 cells using cortisone as substrate after 3 hrs by HTRF assay; type: cell-based; details: for pIC50: read-out: IC50; outline: as §1
[7] = molecular target: Cytochrome P450 2C19 (Homo sapiens, UniProt P33261); assay: Inhibition of CYP2C19 incubated for 20 mins prior to substrate addition measured after 20 mins by fluorimetric assay; type: ADME
[8] = Metabolic stability in plasma at 10 uM after 30 mins; type: ADME, cell-free; details: read-out: Stability
Outline: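 Compound incubated in plasma for 30 min; stability given as percent remaining.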

[9] = Oral bioavailability in Sprague-Dawley rat at 10 mg/kg; type: ADME, organism-based; details: in vivo
[10] = AUC in Sprague-Dawley rat at 10 mg/kg, po; type: ADME, organism-based; set-up: dose 10 mg/kg, route oral; details: plasma
[11] = molecular target: Cytochrome P450 2D6 (Homo sapiens, UniProt P10635); assay: Inhibition of CYP2D6 incubated for 20 mins prior to substrate addition measured after 20 mins by fluorimetric assay; type: ADME
[12] = molecular target: T1, Cytochrome P450 1A2 (Homo sapiens, UniProt P05177); assay: Inhibition of CYP1A2 incubated for 20 mins prior to substrate addition measured after 20 mins by fluorimetric assay; type: ADME
T1 sequence (P05177 whole entry): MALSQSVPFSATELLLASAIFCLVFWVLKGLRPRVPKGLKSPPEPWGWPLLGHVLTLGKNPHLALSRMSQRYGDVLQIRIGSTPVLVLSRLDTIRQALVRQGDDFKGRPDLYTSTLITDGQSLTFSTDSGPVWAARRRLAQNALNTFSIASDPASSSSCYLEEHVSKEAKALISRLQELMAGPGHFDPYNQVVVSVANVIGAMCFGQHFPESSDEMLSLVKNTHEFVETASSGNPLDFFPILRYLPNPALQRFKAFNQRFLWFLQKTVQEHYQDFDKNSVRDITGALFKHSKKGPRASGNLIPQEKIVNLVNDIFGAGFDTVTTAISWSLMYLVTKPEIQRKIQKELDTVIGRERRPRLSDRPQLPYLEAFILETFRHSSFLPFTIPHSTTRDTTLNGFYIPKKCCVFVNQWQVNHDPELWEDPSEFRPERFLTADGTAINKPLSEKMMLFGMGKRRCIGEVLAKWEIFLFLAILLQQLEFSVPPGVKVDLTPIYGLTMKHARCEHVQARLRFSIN

[13] = Cmax in cynomolgus monkey at 10 mg/kg, po; type: ADME, organism-based, Macaca fascicularis; set-up: dose 10 mg/kg, route oral; details: in vivo
[14] = Clearance in Sprague-Dawley rat at 10 mg/kg, po; type: ADME, organism-based; set-up: dose 10 mg/kg, route oral; details: in vivo
[15] = molecular target: T2, 11-beta-hydroxysteroid dehydrogenase type 2 (Homo sapiens) (UniProt P80365); assay: Inhibition of human 11beta-HSD2 expressed in HEK293 cells using […] as substrate at 10 uM after 24 hrs by HTRF assay; type: cell-based
T2 sequence (whole entry): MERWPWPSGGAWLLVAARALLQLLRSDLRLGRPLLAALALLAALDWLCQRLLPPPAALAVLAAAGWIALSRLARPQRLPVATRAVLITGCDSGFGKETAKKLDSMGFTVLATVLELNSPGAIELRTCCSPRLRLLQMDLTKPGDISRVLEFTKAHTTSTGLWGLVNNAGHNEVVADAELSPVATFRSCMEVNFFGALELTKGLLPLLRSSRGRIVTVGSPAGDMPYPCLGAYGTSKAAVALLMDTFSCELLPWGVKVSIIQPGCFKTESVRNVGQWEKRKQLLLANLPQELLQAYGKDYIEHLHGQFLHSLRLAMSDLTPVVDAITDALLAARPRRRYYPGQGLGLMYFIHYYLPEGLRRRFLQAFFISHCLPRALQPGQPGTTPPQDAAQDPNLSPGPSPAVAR

[16] = test system: Cynomolgus monkey; assay: Ex-vivo inhibition of 11beta-HSD1 in cynomolgus monkey inguinal fat at 10 mg/kg, po after 2 hrs by ELISA; type: functional; details: Macaca fascicularis
Outline: (§4)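 Cynomolgus monkeys dosed orally at 10 mpk; 11β-HSD1 activity measured ex vivo in shoulder, inguinal and abdominal cavity fat at 2 h. Means, n = 2 monkeys per group, versus vehicle.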

[17] = test system: Mus musculus; assay: Ex-vivo inhibition of 11betaHSD1 in po dosed C57BL/6 mouse fat after 2 hrs by ELISA; type: functional, organism-based; outline: as §2
[18] = molecular target: Cytochrome P450 2C9 (Homo sapiens, UniProt P11712); assay: Inhibition of CYP2C9; type: ADME
[19] = AUC in cynomolgus monkey at 10 mg/kg, po; type: ADME, organism-based, Macaca fascicularis; set-up: dose 10 mg/kg, route oral; details: plasma
[20] = test system: Mus musculus; assay: Ex-vivo inhibition of 11betaHSD1 in C57BL/6 mouse fat at 5 mg/kg, po after 2 hrs by ELISA; type: functional; details: C57BL/6, 2 h; outline: as §2
[21] = Terminal elimination half life in cynomolgus monkey at 10 mg/kg, po; type: ADME, organism-based, Macaca fascicularis; set-up: dose 10 mg/kg, route oral; details: in vivo, read-out: beta t1/2 (converted)
[22] = test system: Cynomolgus monkey; assay: Ex-vivo inhibition of 11beta-HSD1 in cynomolgus monkey shoulder fat at 10 mg/kg, po after 2 hrs by ELISA; type: functional; details: Macaca fascicularis; outline: as §4
[23] = test system: Mus musculus; assay: Ex-vivo inhibition of 11betaHSD1 in C57BL/6 mouse fat at 10 mg/kg, po after 2 hrs by ELISA; type: functional; details: C57BL/6, 2 h; outline: as §2
[24] = test system: Cynomolgus monkey; assay: Ex-vivo inhibition of 11beta-HSD1 in cynomolgus monkey abdominal fat at 10 mg/kg, po after 2 hrs by ELISA; type: functional; details: Macaca fascicularis, Abdomen; outline: as §4
[25] = molecular target: Cytochrome P450 3A4 (Homo sapiens, UniProt P08684); assay: Inhibition of CYP3A4 incubated for 20 mins prior to substrate addition measured after 20 mins by fluorimetric assay; type: ADME
[26] = test system: Mus musculus; assay: Ex-vivo inhibition of 11betaHSD1 in C57BL/6 mouse fat at 1 mg/kg, po after 2 hrs by ELISA; type: functional; details: C57BL/6, 2 h; outline: as §2
[27] = Cmax in Sprague-Dawley rat at 10 mg/kg, po; type: ADME, organism-based; set-up: dose 10 mg/kg, route oral; details: in vivo
[28] = Aqueous solubility of the compound; type: physicochemical; details: buffer
[29] = Terminal elimination half life in Sprague-Dawley rat at 10 mg/kg, po; type: ADME, organism-based; set-up: dose 10 mg/kg, route oral; details: in vivo, read-out: beta t1/2 (converted)

11-beta-hydroxysteroid dehydrogenase 1 (Homo sapiens, UniProt P28845), sequence (P28845 whole entry): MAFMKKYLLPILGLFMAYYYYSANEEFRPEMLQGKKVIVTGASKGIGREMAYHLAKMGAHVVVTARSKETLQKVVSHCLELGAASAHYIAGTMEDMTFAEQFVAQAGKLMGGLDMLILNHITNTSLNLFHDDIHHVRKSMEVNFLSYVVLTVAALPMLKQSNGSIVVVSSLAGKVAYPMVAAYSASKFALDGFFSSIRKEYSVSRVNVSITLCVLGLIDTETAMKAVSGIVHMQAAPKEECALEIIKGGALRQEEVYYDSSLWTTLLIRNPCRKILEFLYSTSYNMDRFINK
11-beta-hydroxysteroid dehydrogenase 1 (Mus musculus, UniProt P50172), sequence (P50172 whole entry): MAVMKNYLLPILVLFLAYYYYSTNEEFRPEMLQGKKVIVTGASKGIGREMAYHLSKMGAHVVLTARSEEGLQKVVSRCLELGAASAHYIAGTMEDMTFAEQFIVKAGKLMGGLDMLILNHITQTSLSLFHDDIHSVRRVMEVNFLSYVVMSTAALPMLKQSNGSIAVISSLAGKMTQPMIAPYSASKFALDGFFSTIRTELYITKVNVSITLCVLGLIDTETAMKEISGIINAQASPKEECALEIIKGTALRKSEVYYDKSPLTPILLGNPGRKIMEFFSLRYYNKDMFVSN
Cytochrome P450 3A4, sequence (P08684 whole entry): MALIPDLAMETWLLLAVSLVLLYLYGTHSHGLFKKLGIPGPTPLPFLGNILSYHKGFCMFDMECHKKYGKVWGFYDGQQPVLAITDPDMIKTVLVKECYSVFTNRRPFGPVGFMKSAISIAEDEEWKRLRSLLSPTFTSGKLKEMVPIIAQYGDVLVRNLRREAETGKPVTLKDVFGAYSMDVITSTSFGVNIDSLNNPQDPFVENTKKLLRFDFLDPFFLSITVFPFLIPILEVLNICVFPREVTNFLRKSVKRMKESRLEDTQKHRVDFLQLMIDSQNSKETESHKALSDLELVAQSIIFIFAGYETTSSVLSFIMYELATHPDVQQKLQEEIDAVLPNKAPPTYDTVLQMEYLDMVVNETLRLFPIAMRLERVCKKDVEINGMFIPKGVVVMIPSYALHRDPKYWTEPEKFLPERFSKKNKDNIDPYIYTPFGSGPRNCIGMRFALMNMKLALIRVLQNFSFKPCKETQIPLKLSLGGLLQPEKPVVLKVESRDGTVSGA
Cytochrome P450 2C9, sequence (P11712 whole entry): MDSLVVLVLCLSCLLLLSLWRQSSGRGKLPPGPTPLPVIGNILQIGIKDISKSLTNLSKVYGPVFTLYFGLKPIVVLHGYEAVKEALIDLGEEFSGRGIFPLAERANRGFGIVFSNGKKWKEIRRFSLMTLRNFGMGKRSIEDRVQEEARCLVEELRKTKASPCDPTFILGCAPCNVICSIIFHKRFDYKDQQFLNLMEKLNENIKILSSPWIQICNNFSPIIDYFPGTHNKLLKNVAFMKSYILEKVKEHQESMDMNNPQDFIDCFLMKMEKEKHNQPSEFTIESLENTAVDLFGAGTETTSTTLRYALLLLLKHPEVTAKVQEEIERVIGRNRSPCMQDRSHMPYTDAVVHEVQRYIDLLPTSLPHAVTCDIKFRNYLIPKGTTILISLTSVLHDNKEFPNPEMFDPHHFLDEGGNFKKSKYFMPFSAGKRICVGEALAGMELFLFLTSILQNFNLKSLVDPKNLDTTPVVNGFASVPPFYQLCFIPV
Cytochrome P450 2C19, sequence (P33261 whole entry): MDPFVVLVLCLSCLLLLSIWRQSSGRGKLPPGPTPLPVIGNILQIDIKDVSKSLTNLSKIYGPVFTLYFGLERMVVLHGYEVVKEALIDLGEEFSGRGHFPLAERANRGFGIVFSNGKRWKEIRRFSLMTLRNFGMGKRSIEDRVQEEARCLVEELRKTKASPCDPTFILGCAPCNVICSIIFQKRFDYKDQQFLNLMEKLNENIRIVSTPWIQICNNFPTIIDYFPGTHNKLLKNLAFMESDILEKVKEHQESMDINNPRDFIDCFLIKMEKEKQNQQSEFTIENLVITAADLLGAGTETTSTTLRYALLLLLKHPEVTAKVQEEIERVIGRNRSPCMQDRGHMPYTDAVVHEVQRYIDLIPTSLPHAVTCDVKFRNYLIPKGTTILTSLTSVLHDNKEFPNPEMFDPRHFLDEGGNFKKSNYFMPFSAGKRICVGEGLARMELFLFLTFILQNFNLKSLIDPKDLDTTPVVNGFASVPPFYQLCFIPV
Cytochrome P450 2D6, sequence (P10635 whole entry): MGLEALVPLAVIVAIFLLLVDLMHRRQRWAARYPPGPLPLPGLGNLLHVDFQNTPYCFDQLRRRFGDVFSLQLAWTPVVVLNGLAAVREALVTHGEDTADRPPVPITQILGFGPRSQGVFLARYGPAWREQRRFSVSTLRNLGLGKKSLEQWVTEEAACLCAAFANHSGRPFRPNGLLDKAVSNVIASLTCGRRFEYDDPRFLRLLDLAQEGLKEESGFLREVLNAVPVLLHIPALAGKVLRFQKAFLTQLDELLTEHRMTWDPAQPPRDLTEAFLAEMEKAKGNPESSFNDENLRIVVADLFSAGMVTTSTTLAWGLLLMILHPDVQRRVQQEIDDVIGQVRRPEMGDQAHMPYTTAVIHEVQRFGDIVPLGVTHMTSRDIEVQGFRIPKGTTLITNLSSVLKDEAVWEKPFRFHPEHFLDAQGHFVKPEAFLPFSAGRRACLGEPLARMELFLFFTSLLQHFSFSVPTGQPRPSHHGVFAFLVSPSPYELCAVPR

SMILES: C=C1CN(CC(=O)N[C@H]2C3CC4CC2C[C@](C(N)=O)(C4)C3)S(=O)(=O)N(c2c(Cl)cc(Cl)cc2Cl)C1
- pIC50 [1]: 8.10
- inhibition in vivo at 20 mg/kg [3]: 82.1%
- pIC50 [6]: 7.85

SMILES: O=C(O)CN1CCCN(c2ccccc2)S1(=O)=O
- IC50 ([6]; cho-k1): Not Active

SMILES: NC(=O)[C@]12CC3CC(C1)[C@@H](NC(=O)CN1CCCN(c4ccc(F)cc4)S1(=O)=O)C(C3)C2
- pIC50 [1]: 4.81
- pIC50 [6]: 3.45

SMILES: CC1CN(CC(=O)N[C@H]2C3CC4CC2C[C@](C(N)=O)(C4)C3)S(=O)(=O)N(c2c(Cl)cc(Cl)cc2Cl)C1 (mixture of isomers)
- INH [7]: > 100 µM
- remaining at 0.5 h, 10 µM [8]: 100%
- bioavailability [9]: 68.8%
- AUC [10]: 15700 ng·h/mL
- pIC50 [1]: 8.70
- INH [11]: > 100 µM
- INH [12]: > 100 µM
- Cmax [13]: 6400 ng/mL
- CL/F [14]: 11.7 mL/min/kg
- inhibition [15]: 20%
- inhibition in vivo at 10 mg/kg [16]: 83%
- inhibition [17]: Dose-dependent effect
- INH [18]: > 100 µM
- inhibition in vivo at 20 mg/kg [3]: 95.9%
- AUC [19]: 35600 ng·h/mL
- inhibition in vivo at 5 mg/kg [20]: 90.4%
- half-life [21]: 3.4 h
- inhibition in vivo at 10 mg/kg [22]: 87%
- inhibition in vivo at 10 mg/kg [23]: 90.7%
- inhibition in vivo at 10 mg/kg [24]: 81%
- remaining at 0.5 h [4]: 78%
- INH [25]: > 100 µM
- inhibition in vivo at 1 mg/kg [26]: 76.6%
- Cmax [27]: 3100 ng/mL
- solubility [28]: 361 µM (≈ 204 µg/mL)
- remaining at 0.5 h [5]: 93%
- half-life [29]: 3.8 h
- pIC50 [6]: 9.00

SMILES: CC1(C)CN(CC(=O)N[C@H]2C3CC4CC2C[C@](C(N)=O)(C4)C3)S(=O)(=O)N(c2c(Cl)cc(Cl)cc2Cl)C1
- pIC50 [1]: 7.59
- inhibition in vivo at 20 mg/kg [3]: 29.9%
- pIC50 [6]: 8.30

SMILES: NC(=O)[C@]12CC3CC(C1)[C@@H](NC(=O)CN1CCCN(c4c(F)cc(F)cc4F)S1(=O)=O)C(C3)C2
- pIC50 [1]: 6.80
- pIC50 [6]: 7.70

SMILES: NC(=O)[C@]12CC3CC(C1)[C@@H](NC(=O)CN1CC4(CC4)CN(c4c(Cl)cc(Cl)cc4Cl)S1(=O)=O)C(C3)C2
- pIC50 [1]: 7.64
- inhibition in vivo at 20 mg/kg [3]: 39.6%
- pIC50 [6]: 8.30

SMILES: NC(=O)[C@]12CC3CC(C1)[C@@H](NC(=O)CN1CCN(c4c(Cl)cc(Cl)cc4Cl)S1(=O)=O)C(C3)C2
- pIC50 [1]: 6.39
- pIC50 [6]: 6.73

SMILES: NC(=O)[C@]12CC3CC(C1)[C@@H](NC(=O)CN1CCCN(c4ccccc4F)S1(=O)=O)C(C3)C2
- pIC50 [1]: 6.77
- pIC50 [6]: 7.85

SMILES: NC(=O)[C@]12CC3CC(C1)[C@@H](NC(=O)CN1CCCN(c4cccc(F)c4)S1(=O)=O)C(C3)C2
- pIC50 [1]: 6.85
- pIC50 [6]: 7.30

Continued, in another order:

- pIC50 [1]: 9.00
- remaining at 0.5 h [4]: 26%
- remaining at 0.5 h [5]: 40%
- pIC50 [6]: 9.00
SMILES: NC(=O)[C@]12CC3CC(C1)[C@@H](NC(=O)CN1CCCCN(c4c(Cl)cc(Cl)cc4Cl)S1(=O)=O)C(C3)C2
- inhibition in vivo at 20 mg/kg [2]: 51.4%
- inhibition in vivo at 20 mg/kg [3]: 59.9%

- pIC50 [6]: 5.47
SMILES: O=C(CN1CCCN(c2ccccc2)S1(=O)=O)NC12CC3CC(CC(C3)C1)C2

- pIC50 [1]: 8.70
- remaining at 0.5 h [4]: 7%
- remaining at 0.5 h [5]: 21%
- pIC50 [6]: 9.00
SMILES: CN(CC(=O)N[C@H]1C2CC3CC1C[C@](C(N)=O)(C3)C2)S(=O)(=O)N(C)c1c(Cl)cc(Cl)cc1Cl
- inhibition in vivo at 20 mg/kg [2]: 57.8%
- inhibition in vivo at 20 mg/kg [3]: 33.3%

- pIC50 [1]: 6.68
- pIC50 [6]: 7.77
SMILES: NC(=O)[C@]12CC3CC(C1)[C@@H](NC(=O)CN1CCCN(c4ccccc4)S1(=O)=O)C(C3)C2

- pIC50 [1]: 8.40
- remaining at 0.5 h [4]: 57%
- remaining at 0.5 h [5]: 61%
- pIC50 [6]: 9.00
SMILES: NC(=O)[C@]12CC3CC(C1)[C@@H](NC(=O)CN1CCCN(c4c(Cl)cc(Cl)cc4Cl)S1(=O)=O)C(C3)C2
- inhibition in vivo at 20 mg/kg [2]: 83.7%
- inhibition in vivo at 20 mg/kg [3]: 92.1%

- pIC50 [6]: 5.78
SMILES: O=C(CN1CCCN(CCc2ccccc2)S1(=O)=O)NC1C2CC3CC(C2)CC1C3 (stereo not given)

- pIC50 [1]: 7.15
- remaining at 0.5 h [4]: 70%
- remaining at 0.5 h [5]: 94%
- pIC50 [6]: 9.00
SMILES: CC1CCN(c2c(Cl)cc(Cl)cc2Cl)S(=O)(=O)N1CC(=O)N[C@H]1C2CC3CC1C[C@](C(N)=O)(C3)C2 (mixture of isomers)
- inhibition in vivo at 20 mg/kg [3]: 74.5%
